Measured values: ChEMBL document CHEMBL1131631, “Piperazinyl oxazolidinone antibacterial agents containing a pyridine, diazene, or triazene heteroaromatic ring” (1998)
Converted amounts (≈) assume the structure as drawn.

How the values were obtained:
[1] = tested on: Enterococcus faecalis; assay: Minimum inhibitory concentration against Enterococcus faecalis UC9217; type: functional
How it was run: (§1)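 MIC in µg/mL. S. aureus UC 9213 is methicillin-susceptible, and S. aureus UC 6685 and S. epidermidis UC 12084 are methicillin-resistant. E. faecalis UC 9217 and S. pneumoniae UC 9912 were also tested.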

[2] = tested on: Mus musculus; assay: Compound was tested against Staphylococcus aureus UC9213 after po administration in mouse; type: functional
How it was run: (§2)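 Lethal systemic S. aureus infection in mice, with oral dosing. The ED50 is the dose in mg/kg body weight per dose that reduces mortality by 50%. The 95% confidence limits are −50% and +100% of the nominal value.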

[3] = tested on: Staphylococcus aureus; assay: Minimum inhibitory concentration against Staphylococcus aureus UC6685; type: functional; how it was run: as §1
[4] = tested on: Staphylococcus epidermidis; assay: Minimum inhibitory concentration against Staphylococcus epidermis UC12084; type: functional; how it was run: as §1
[5] = tested on: Streptococcus pneumoniae; assay: Minimum inhibitory concentration Streptococcus pneumoniae UC9912; type: functional; how it was run: as §1
[6] = tested on: Staphylococcus aureus; assay: Minimum inhibitory concentration against Staphylococcus aureus UC9213; type: functional; how it was run: as §1
[7] = tested on: Mus musculus; assay: compound was tested against Staphylococcus aureus UC9213 the eperezolid administered (PO) in mouse positive control expressed as ED50 values.
[8] = tested on: Staphylococcus aureus; assay: compound was tested against Staphylococcus aureus UC9213 the eperezolid administered positive control expressed as ED50 values.; type: functional
How it was run: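 Eperezolid was given orally in the same lethal systemic mouse S. aureus trial as the test agents. The ED50 is the mg/kg/dose that reduces mortality by 50%.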

[9] = tested on: Staphylococcus aureus; assay: compound was tested against Staphylococcus aureus UC9213 after po administration.; type: functional; how it was run: as §2
[10] = tested on: Streptococcus pneumoniae; assay: MIC activity against Streptococcus pneumoniae UC9912; type: functional; how it was run: as §1
[11] = tested on: Caco-2; assay: (§3) permeability assessment across a monolayer of caco-2 cells in absence of GSH in aqueous base.; type: functional, Homo sapiens
[12] = tested on: Caco-2; assay: (§4) permeability assessment across a monolayer of caco-2 cells in presence of GSH in aqueous base.; type: functional, Homo sapiens
[13] = tested on: Caco-2; assay: (§5) permeability assessment across […]; type: functional, Homo sapiens
[14] = tested on: Caco-2; assay: as §3; type: functional
[15] = tested on: Caco-2; assay: as §4; type: functional
[16] = tested on: Caco-2; assay: as §5; type: functional
[17] = tested on: Caco-2; assay: as §5; type: functional; remark: listed apart in the source
[18] = tested on: Mus musculus; assay: compound was tested against Staphylococcus aureus UC9213 the vancomycin administered (sc) in mouse positive control expressed as ED50 values.; type: functional

SMILES	MIC [1] [µg/mL]	MIC [3] [µg/mL]	MIC [4] [µg/mL]	MIC [5] [µg/mL]	MIC [6] [µg/mL]	MIC [10] [µg/mL]	ED50 [2] [mg/kg]	ED50 [7] [mg/kg]	ED50 [8] [mg/kg]	ED50 [9] [mg/kg]	[A] [11] [µM]	[A] [12] [µM]	[EA] [13] [µM]	[A] [14] [µM]	[A] [15] [µM]	[EA] [16] [µM]	[EA] [17] [µM]	ED50 [18] [mg/kg]
CC(=O)NC[C@H]1CN(c2ccc(N3CCN(c4ccc(C#N)cn4)CC3)c(F)c2)C(=O)O1	1 (≈ 2.28 µM)	2 (≈ 4.56 µM)	0.5 (≈ 1.14 µM)	0.5 (≈ 1.14 µM)	2 (≈ 4.56 µM)	–	6.8	5.8	–	–	–	–	–	–	–	–	–	–
CC(=O)NC[C@H]1CN(c2ccc(N3CCN(c4cccc(C)n4)CC3)c(F)c2)C(=O)O1	2 (≈ 4.68 µM)	2 (≈ 4.68 µM)	2 (≈ 4.68 µM)	0.5 (≈ 1.17 µM)	4 (≈ 9.36 µM)	–	–	–	–	–	–	–	–	–	–	–	–	–
COc1nc(OC)nc(N2CCN(c3ccc(N4C[C@H](CNC(C)=O)OC4=O)cc3F)CC2)n1	1 (≈ 2.1 µM)	2 (≈ 4.21 µM)	1 (≈ 2.1 µM)	0.5 (≈ 1.05 µM)	4 (≈ 8.41 µM)	–	–	–	–	–	–	–	–	–	–	–	–	–
CC(=O)NC[C@H]1CN(c2ccc(N3CCN(c4nc(F)c(F)cc4F)CC3)c(F)c2)C(=O)O1	2 (≈ 4.28 µM)	2 (≈ 4.28 µM)	1 (≈ 2.14 µM)	0.5 (≈ 1.07 µM)	2 (≈ 4.28 µM)	–	–	–	–	–	–	–	–	–	–	–	–	–
CC(=O)NC[C@H]1CN(c2ccc(N3CCN(c4cncc(Cl)n4)CC3)c(F)c2)C(=O)O1	1 (≈ 2.23 µM)	1 (≈ 2.23 µM)	0.5 (≈ 1.11 µM)	0.5 (≈ 1.11 µM)	2 (≈ 4.46 µM)	–	–	–	3.2	> 20	–	–	–	–	–	–	–	–
CC(=O)NC[C@H]1CN(c2ccc(N3CCN(c4c(F)c(F)nc(F)c4F)CC3)c(F)c2)C(=O)O1	> 16	> 16	> 16	2 (≈ 4.12 µM)	> 16	–	–	–	–	–	–	–	–	–	–	–	–	–
CC(=O)NC[C@H]1CN(c2ccc(N3CCN(c4cc(C#N)ccn4)CC3)c(F)c2)C(=O)O1	1 (≈ 2.28 µM)	1 (≈ 2.28 µM)	1 (≈ 2.28 µM)	0.5 (≈ 1.14 µM)	1 (≈ 2.28 µM)	–	–	–	–	–	–	–	–	–	–	–	–	–
CC(=O)NC[C@H]1CN(c2ccc(N3CCN(c4ccncn4)CC3)c(F)c2)C(=O)O1	1 (≈ 2.41 µM)	2 (≈ 4.83 µM)	1 (≈ 2.41 µM)	0.5 (≈ 1.21 µM)	2 (≈ 4.83 µM)	–	4.4	1.8	–	–	40	40	50	–	–	–	–	–
CC(=O)NC[C@H]1CN(c2ccc(N3CCN(c4ccnc(C)c4)CC3)c(F)c2)C(=O)O1	2 (≈ 4.68 µM)	2 (≈ 4.68 µM)	0.5 (≈ 1.17 µM)	0.25 (≈ 0.585 µM)	4 (≈ 9.36 µM)	–	–	–	–	–	–	–	–	–	–	–	–	–
CC(=O)NC[C@H]1CN(c2ccc(N3CCN(c4c(Cl)c(Cl)nc(Cl)c4Cl)CC3)c(F)c2)C(=O)O1	> 16	> 16	> 16	> 16	> 16	–	–	–	–	–	–	–	–	–	–	–	–	–
CC(=O)NC[C@H]1CN(c2ccc(N3CCN(c4cc(NC(C)=O)c(Cl)nn4)CC3)c(F)c2)C(=O)O1	> 16	> 16	16 (≈ 31.6 µM)	4 (≈ 7.91 µM)	> 16	–	–	–	–	–	–	–	–	–	–	–	–	–
CC(=O)NC[C@H]1CN(c2ccc(N3CCN(c4ccncc4)CC3)c(F)c2)C(=O)O1	2 (≈ 4.84 µM)	2 (≈ 4.84 µM)	0.5 (≈ 1.21 µM)	< 0.125	4 (≈ 9.67 µM)	–	–	–	–	–	–	–	–	–	–	–	–	–
CC(=O)NC[C@H]1CN(c2ccc(N3CCN(c4ccnc5ccccc45)CC3)c(F)c2)C(=O)O1	2 (≈ 4.31 µM)	2 (≈ 4.31 µM)	0.5 (≈ 1.08 µM)	0.25 (≈ 0.539 µM)	2 (≈ 4.31 µM)	–	–	–	–	–	–	–	–	–	–	–	–	–
CC(=O)NC[C@H]1CN(c2ccc(N3CCN(c4cccc(F)n4)CC3)c(F)c2)C(=O)O1	2 (≈ 4.64 µM)	2 (≈ 4.64 µM)	1 (≈ 2.32 µM)	0.5 (≈ 1.16 µM)	2 (≈ 4.64 µM)	–	–	–	–	–	–	–	–	–	–	–	–	–
CC(=O)NC[C@H]1CN(c2ccc(N3CCN(C(=O)CO)CC3)c(F)c2)C(=O)O1 [EPEREZOLID]	2 (≈ 5.07 µM)	1 (≈ 2.54 µM)	0.5 (≈ 1.27 µM)	0.5 (≈ 1.27 µM)	4 (≈ 10.1 µM)	–	1.9	–	–	–	–	–	–	–	–	–	–	3.9
CC(=O)NC[C@H]1CN(c2ccc(N3CCOCC3)c(F)c2)C(=O)O1 [LINEZOLID]	–	–	1 (≈ 2.96 µM)	–	–	–	5.6	–	–	–	–	–	–	–	–	–	–	3.9

Now from value to compound, other results behind:

MIC [1] [µg/mL]	MIC [3] [µg/mL]	MIC [4] [µg/mL]	MIC [5] [µg/mL]	MIC [6] [µg/mL]	MIC [10] [µg/mL]	SMILES	ED50 [2] [mg/kg]	ED50 [7] [mg/kg]	ED50 [8] [mg/kg]	ED50 [9] [mg/kg]	[A] [11] [µM]	[A] [12] [µM]	[EA] [13] [µM]	[A] [14] [µM]	[A] [15] [µM]	[EA] [16] [µM]	[EA] [17] [µM]	ED50 [18] [mg/kg]
2 (≈ 4.67 µM)	2 (≈ 4.67 µM)	1 (≈ 2.33 µM)	0.5 (≈ 1.17 µM)	4 (≈ 9.34 µM)	–	CC(=O)NC[C@H]1CN(c2ccc(N3CCN(c4ccc(C)nn4)CC3)c(F)c2)C(=O)O1	6.3	8.7	–	–	–	–	–	–	–	–	–	–
2 (≈ 4.83 µM)	1 (≈ 2.41 µM)	0.5 (≈ 1.21 µM)	0.5 (≈ 1.21 µM)	2 (≈ 4.83 µM)	–	CC(=O)NC[C@H]1CN(c2ccc(N3CCN(c4cnccn4)CC3)c(F)c2)C(=O)O1	12.5	3.2	–	–	–	–	–	–	–	–	–	–
2 (≈ 4.49 µM)	4 (≈ 8.98 µM)	1 (≈ 2.24 µM)	0.5 (≈ 1.12 µM)	4 (≈ 8.98 µM)	–	CC(=O)NC[C@H]1CN(c2ccc(N3CCN(c4nc(N)nc(N)n4)CC3)c(F)c2)C(=O)O1	> 20	4.4	–	–	–	–	–	–	–	–	–	–
4 (≈ 8.57 µM)	4 (≈ 8.57 µM)	2 (≈ 4.29 µM)	1 (≈ 2.14 µM)	4 (≈ 8.57 µM)	–	CC(=O)NC[C@H]1CN(c2ccc(N3CCN(c4nc(C)cc(C)c4C#N)CC3)c(F)c2)C(=O)O1	–	–	–	–	–	–	–	–	–	–	–	–
> 16	> 16	4 (≈ 8.39 µM)	2 (≈ 4.19 µM)	> 16	–	CC(=O)NC[C@H]1CN(c2ccc(N3CCN(c4nnc(Cl)c(C)c4C)CC3)c(F)c2)C(=O)O1	–	–	–	–	–	–	–	–	–	–	–	–
2 (≈ 4.5 µM)	4 (≈ 9 µM)	1 (≈ 2.25 µM)	< 0.5	8 (≈ 18 µM)	–	CC(=O)NC[C@H]1CN(c2ccc(N3CCN(c4cc(N)nc(N)n4)CC3)c(F)c2)C(=O)O1	–	–	–	–	–	–	–	–	–	–	–	–
> 16	> 16	16 (≈ 33.2 µM)	2 (≈ 4.15 µM)	> 16	–	CC(=O)NC[C@H]1CN(c2ccc(N3CCN(c4nccc(C(F)(F)F)n4)CC3)c(F)c2)C(=O)O1	–	–	–	–	–	–	–	–	–	–	–	–
1 (≈ 2.23 µM)	1 (≈ 2.23 µM)	0.5 (≈ 1.11 µM)	–	2 (≈ 4.46 µM)	0.5 (≈ 1.11 µM)	CC(=O)NC[C@H]1CN(c2ccc(N3CCN(c4ccnc(Cl)n4)CC3)c(F)c2)C(=O)O1	–	–	1.8	14.6	17	17	50	–	–	–	–	–
4 (≈ 8.64 µM)	4 (≈ 8.64 µM)	2 (≈ 4.32 µM)	1 (≈ 2.16 µM)	8 (≈ 17.3 µM)	–	CC(=O)NC[C@H]1CN(c2ccc(N3CCN(c4cc(C)c(Cl)nn4)CC3)c(F)c2)C(=O)O1	–	–	8.7	> 20	–	–	–	–	–	–	–	–
8 (≈ 15.7 µM)	8 (≈ 15.7 µM)	8 (≈ 15.7 µM)	2 (≈ 3.94 µM)	16 (≈ 31.5 µM)	–	CCCOc1nc(Cl)nc(N2CCN(c3ccc(N4C[C@H](CNC(C)=O)OC4=O)cc3F)CC2)n1	–	–	–	–	–	–	–	–	–	–	–	–
2 (≈ 4.84 µM)	2 (≈ 4.84 µM)	1 (≈ 2.42 µM)	0.5 (≈ 1.21 µM)	4 (≈ 9.67 µM)	–	CC(=O)NC[C@H]1CN(c2ccc(N3CCN(c4ccccn4)CC3)c(F)c2)C(=O)O1	11.2	6	–	–	37	37	–	–	–	–	–	–
1 (≈ 2.28 µM)	2 (≈ 4.56 µM)	0.5 (≈ 1.14 µM)	0.5 (≈ 1.14 µM)	2 (≈ 4.56 µM)	–	CC(=O)NC[C@H]1CN(c2ccc(N3CCN(c4ncccc4C#N)CC3)c(F)c2)C(=O)O1	> 20	3.2	–	–	–	–	–	–	–	–	–	–
1 (≈ 2.03 µM)	1 (≈ 2.03 µM)	0.5 (≈ 1.02 µM)	0.5 (≈ 1.02 µM)	2 (≈ 4.06 µM)	–	CC(=O)NC[C@H]1CN(c2ccc(N3CCN(c4cccc(Br)n4)CC3)c(F)c2)C(=O)O1	–	–	2.7	> 20	2.6	2.6	50	–	–	–	–	–
2 (≈ 4.83 µM)	2 (≈ 4.83 µM)	0.5 (≈ 1.21 µM)	0.5 (≈ 1.21 µM)	2 (≈ 4.83 µM)	–	CC(=O)NC[C@H]1CN(c2ccc(N3CCN(c4ncccn4)CC3)c(F)c2)C(=O)O1	6	6.2	–	–	–	–	–	–	–	–	–	–
4 (≈ 7.85 µM)	4 (≈ 7.85 µM)	1 (≈ 1.96 µM)	0.5 (≈ 0.981 µM)	4 (≈ 7.85 µM)	–	CC(=O)NC[C@H]1CN(c2ccc(N3CCN(c4ccc5nc(C)c(C(C)=O)n5n4)CC3)c(F)c2)C(=O)O1	–	–	–	–	–	–	–	–	–	–	–	–
2 (≈ 4.14 µM)	2 (≈ 4.14 µM)	1 (≈ 2.07 µM)	0.5 (≈ 1.03 µM)	2 (≈ 4.14 µM)	–	CC(=O)NC[C@H]1CN(c2ccc(N3CCN(c4cnnc(Cl)c4Cl)CC3)c(F)c2)C(=O)O1	–	–	3.2	> 20	–	–	–	34	34	50	0	–
2 (≈ 4.83 µM)	2 (≈ 4.83 µM)	0.5 (≈ 1.21 µM)	0.5 (≈ 1.21 µM)	4 (≈ 9.65 µM)	–	CC(=O)NC[C@H]1CN(c2ccc(N3CCN(c4cccnn4)CC3)c(F)c2)C(=O)O1	8.8	8.7	–	–	–	36	–	–	–	–	–	–
